Screens: PubChem, Sanford-Burnham Center for Chemical Genomics
Most compounds without a hit are left out; they make up all but 0.77% or so of the library.
hIAP inh = human IAP inhibitors, primary screen, biochemical, luminescence, uHTS; purified IAP, CDP-Star luminescence, 30 min; inhibition, % at 10 µM; actives 0.12% (n = 330,000); Intestinal-type alkaline phosphatase (Homo sapiens), P09923;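 active means inhibition reaching a set limit with compound at 10 µM in the primary screen, cut at about 35% in these data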;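 further: plate controls were DMSO wells with enzyme for no effect and no-enzyme buffer wells for full effect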
Target sequence (P09923 whole entry, looked up): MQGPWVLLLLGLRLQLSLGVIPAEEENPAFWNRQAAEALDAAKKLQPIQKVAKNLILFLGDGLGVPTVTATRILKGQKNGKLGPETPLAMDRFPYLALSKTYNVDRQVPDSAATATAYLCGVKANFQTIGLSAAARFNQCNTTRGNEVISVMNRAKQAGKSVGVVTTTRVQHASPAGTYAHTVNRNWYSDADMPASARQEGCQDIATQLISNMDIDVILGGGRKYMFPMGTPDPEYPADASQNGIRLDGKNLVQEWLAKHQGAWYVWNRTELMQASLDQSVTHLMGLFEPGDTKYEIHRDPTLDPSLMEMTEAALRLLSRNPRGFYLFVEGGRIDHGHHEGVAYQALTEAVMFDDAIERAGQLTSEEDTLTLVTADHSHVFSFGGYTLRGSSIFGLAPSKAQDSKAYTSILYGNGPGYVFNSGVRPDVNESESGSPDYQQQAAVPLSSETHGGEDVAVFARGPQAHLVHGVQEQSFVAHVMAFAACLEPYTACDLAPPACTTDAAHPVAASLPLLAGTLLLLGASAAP
bIAP inhibitor = bovine intestinal alkaline phosphatase inhibitors, primary screen, selectivity assay for TNAP inhibitor project, biochemical, bovine IAP, CDP-star luminescence; purified bovine IAP, 30 min; 190,000 tested, under 10 active; inhibition, % at 20 µM;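 active means over 50% inhibition of intestinal alkaline phosphatase at 20 µM in the single-dose screen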
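test system = bovine IAP enzyme | medium = DEA buffer 100 mM, pH 9.8, with MgCl2 1.0 mM, ZnCl2 0.02 mM | detection = luminescence | dosing = single compound dose of 20 µM, 2% DMSO final | incubation = 30 min reaction at room temperature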
hIAP activ = human IAP activators, primary screen, biochemical, luminescence, uHTS. actives 0.16% (n = 330,000). activation factor at 10 µM. purified human IAP, CDP-Star luminescence, 30 min; stronger effect = higher value; 1 = vehicle-only enzyme, 0 = enzyme-free background. Intestinal-type alkaline phosphatase (Homo sapiens), P09923. AID 2524, 2010;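 active means activation factor of the enzyme at least 2-fold when tested at 20 µM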
mIAP activ = activators of mouse IAP, primary screen, biochemical, luminescence, uHTS; muIAP, CDP-Star luminescence, 30 min; stronger effect = higher value; 1 = vehicle-only enzyme signal, 0 = enzyme-free wells; actives 0.24% (n = 330,000); activation factor at 10 µM; intestinal alkaline phosphatase [Mus musculus];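 active means activation factor of at least 2 at 20 µM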
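also added = chemiluminescent substrate CDP-Star | test system = mouse IAP enzyme | signal = chemiluminescence readout | compound = DMSO-dissolved test compounds | incubation = 30 min at room temperature | benchmarks = DMSO wells, no-enzyme wells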
bIAP activator = bovine intestinal alkaline phosphatase activators, primary screen, biochemical, bovine IAP, CDP-star luminescence. alkaline phosphatase, intestinal [Bos taurus]. purified bovine IAP, 30 min; stronger effect = higher value; fold of DMSO-control signal, blank-subtracted. activation factor at 20 µM. actives 0.17% (n = 200,000);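 active means activation factor of 2 or more at 20 µM, a signal rise over negative controls twice the positive control's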
mIAP inh = inhibitors of mouse IAP, primary screen, biochemical, luminescence, uHTS | intestinal alkaline phosphatase [Mus musculus] | inhibition, % at 10 µM | purified mouse IAP, CDP-Star luminescence, 30 min | actives 0.2% (n = 330,000) | AID 2806, 2010;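 active means inhibition of at least 40% at 10 µM in the primary screen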;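 further: plate controls were DMSO with enzyme for no effect and no enzyme wells for full effect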
mIAP inh conf = inhibitors of mouse IAP, confirmation, biochemical, luminescence, single concentration; actives 4.7% (n = 11,000); inhibition, % at 10 µM; AID 434971, 2010; shares compounds with mIAP inh; purified mouse IAP, CDP-Star luminescence, 30 min;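 active means inhibition of at least 40% at 10 µM in either of the two replicates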;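 further: plate controls were DMSO wells with enzyme for no effect and buffer wells lacking enzyme for full effect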
Active calls of the source: *; i = inactive; . = no result given.

SMILES | hIAP inh | bIAP inhibitor | hIAP activ | mIAP activ | bIAP activator | mIAP inh | mIAP inh conf
CCOC(=O)c1ccc(N2CCN(c3ccccc3F)CC2)c(NC(=O)Nc2ccccc2)c1 | -41.7 | 2.8 | 1.42 | 6.6* | 1 | i | -213.6
O=C1/C(=C\c2ccc(O)cc2)SC(=S)N1/N=C/c1ccc(O)cc1 | 15.6 | . | 0.844 | 0.511 | . | 48.9* | 57.1*
Cc1cccc(/C=N/NC(=O)Cn2nnnc2N)n1 | 6.2 | . | 0.938 | 1.09 | . | -9.0 | .
O=C1/C(=C\c2ccco2)SC(=S)N1c1ccccc1 | -5.0 | -1.1 | 1.05 | 0.359 | 1 | 64.1* | 56.6*
Cc1ccccc1-c1n[nH]c(=S)n1/N=C/C=C/c1ccco1 | -4.4 | . | 1.04 | 0.561 | . | 43.9* | 50.0*
CCCSC1=N/C(=C\C=C\c2ccco2)C(=O)S1 | 5.5 | 31.2 | 0.945 | 0.554 | 0.7 | 44.6* | 60.7*
CCc1ccc(NC(=O)CN(C)S(=O)(=O)c2ccc3[nH]c(=O)oc3c2)cc1 | 17.2 | . | 0.828 | 0.5 | . | 50.0* | 60.8*
OC[C@@H]1[C@@H](c2ccccc2)C(c2cccc(Cl)c2)=NN1c1ccccc1 | . | . | . | 2.51* | . | -150.9 | -127.8
Cc1ccc(Cl)c2c1=NC(=O)C=2c1[nH]c(=S)[nH]c1O | 24.3 | . | 0.757 | 0.54 | 0.1 | 46.0* | 52.2*
COc1ccccc1N(Cc1ccccc1)S(=O)(=O)c1cc(C(=O)O)ccc1Cl | 4.2 | -0.8 | 0.958 | 0.968 | 1 | 3.2 | .
CCCC(=O)NCCc1cc(OC)c(OC)cc1Br | -16.0 | 11.4 | 1.16 | 1.05 | 0.9 | -5.5 | .
Cc1ccc(OCCNC(=O)C(=O)NCc2ccco2)cc1 | -11.8 | -9.5 | 1.12 | 0.951 | 1.1 | 4.9 | .
CC(=O)Nc1ccc(Nc2ncnc3c2cnn3-c2ccccc2)cc1 | 5.8 | -4.0 | 0.942 | 0.917 | 1 | 8.3 | .
CCC(C)NC(=O)Nc1ccc2c(c1)N(C)C(=O)c1ccccc1S2 (configuration not stated) | -5.6 | -259.7 | 1.06 | 3.4* | 3.6* | -240.4 | -100.2
CC(NC(=O)c1cc2cc(F)ccc2[nH]1)c1ccccc1 (configuration not stated) | 6.4 | . | 0.936 | 1.21 | . | -20.8 | .
C[C@H](CO)N1C[C@H](C)[C@@H](CN(C)S(=O)(=O)c2ccccc2)Oc2ccc(NC(=O)NC3CCCCC3)cc2C1=O | 1.5 | . | 0.985 | 4.02* | . | -301.6 | -178.7
CSc1cccc(NC(=O)Nc2ccc(Cl)cc2)c1 | 6.1 | 5.9 | 0.939 | 2.48* | 0.9 | -147.5 | -106.2
COc1cc(/C=C/C(=O)OCC(=O)NCCC2=CCCCC2)cc(OC)c1OC | 0.8 | . | 0.992 | 0.997 | . | 0.3 | .
O=C(Nc1ccccc1OCc1ccccc1)c1ccccc1Br | -0.8 | . | 1.01 | 0.855 | . | 14.5 | .
CCOC(=O)/C(N=Nc1sc(C(=O)OCC)c(C)c1C(=O)OCC)=C(\C)O | 16.5 | 19.4 | 0.835 | 0.881 | 0.8 | 11.9 | .
CCCSc1cc(NCCOC(=O)CCC)c([N+](=O)[O-])c2nonc12 | 9.3 | . | 0.907 | 0.827 | 0.4 | 17.3 | .
S=C(NCCC(c1ccccc1)c1ccccc1)Nc1ccc(Cl)cc1 | -14.6 | -31.9 | 1.15 | 5.91* | 1.3 | -491.2 | -110.4
O=C(/C=C/c1ccco1)NC(=S)Nc1ccc(C(=O)O)cc1 | -16.8 | . | 1.17 | 0.566 | . | 43.4* | 66.7*
C=CCn1cc(CN2CCC(C(=O)Nc3cccc(-c4cccc(F)c4)c3)CC2)c(C)n1 | 20.9 | . | 0.791 | 2.49* | . | -149.3 | -194.1
C[C@H](NC(=O)c1[nH]cnc1C(=O)N[C@H](C)c1ccccc1)c1ccccc1 | -31.2 | . | 1.31 | 0.947 | . | 5.3 | .
CCOC(=O)c1cnc(SCC(=O)c2ccc(C)cc2)nc1N | 12.8 | 7.3 | 0.872 | 0.975 | 0.9 | 2.5 | .
COc1cc(CNCCN2CCOCC2)ccc1OCc1ccc(Cl)cc1Cl | -6.5 | -11.0 | 1.06 | 0.952 | 1.1 | 4.8 | .
